Bioassay records as filed in PubChem.
Rows were chosen to be rich in hits. Some 3.1% of all compounds tested hit in one or more screens of this group.
CSN deneddyl inh = CSN deneddylation inhibition | Q92905 | Purified CSN, SCF-Nedd8-OG deneddylation, fluorescence polarization | inhibition, % at 12.5 µM | 360,000 compounds, 0.38% hits | AID 651999;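 active = pattern-corrected inhibition above about 35%, with an unprinted fluorescence ratio check between 0.5 and 1.5, limit read from the data, passing the limit was not always enough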
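Material: human Csn5 produced in HEK293T cells; Input: enzyme 0.24 nM; Reagent: SCFSkp2-Nedd8OG substrate at 10 nM final; Dosing: 12.5 µM compound; Incubation: 90 min reaction at room temperature; Detection: fluorescence polarization of the substrate; Evaluation: % inhibition of substrate cleavage by Csn5; Control set: substrate-only high control, full reaction low control.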
ATG4B inhibitor = ATG4B (human) cysteine protease inhibition; Q9Y4P1; ATG4B cleavage of LC3-PLA2, NBD-HPC fluorescence, 1 h; inhibition, % at 8.33 µM; 340,000 compounds, 0.51% hits; in the data active = inhibition above about 40%
MBD2 DNA inh = inhibitors of human MBD2 binding to methylated oligonucleotide; Q9UBB5; TR-FRET; inhibition, % at 4.4 µM; 370,000 compounds, 0.31% hits; in the data active = inhibition above about 13%
Target sequence (Q9UBB5 whole entry, looked up): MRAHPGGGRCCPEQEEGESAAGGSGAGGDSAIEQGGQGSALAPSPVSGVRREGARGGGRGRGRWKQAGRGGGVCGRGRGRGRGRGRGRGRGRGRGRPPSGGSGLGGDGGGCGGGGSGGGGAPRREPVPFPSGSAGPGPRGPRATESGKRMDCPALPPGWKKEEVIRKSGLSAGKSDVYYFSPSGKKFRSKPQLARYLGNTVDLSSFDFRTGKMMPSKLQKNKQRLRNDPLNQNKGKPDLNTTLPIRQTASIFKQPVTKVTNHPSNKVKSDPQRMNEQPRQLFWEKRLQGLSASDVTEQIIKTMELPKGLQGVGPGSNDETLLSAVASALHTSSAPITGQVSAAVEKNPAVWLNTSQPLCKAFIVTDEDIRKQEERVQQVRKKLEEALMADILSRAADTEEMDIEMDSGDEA
LEDGF integ inh = blocks HIV-1 LEDGF/p75-dependent DNA integration; TR-FRET IN-LEDGF/p75 DNA integration, Eu/Cy5; inhibition, % at 3.7 µM; 370,000 compounds, 0.64% hits;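 active = inhibition above the screen-wide mean plus 3 SD, cut at about 13% in these data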;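 also: signal is the Cy5 over europium emission ratio at 671 and 618 nm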
rCAG RNA binder = binds r(CAG) RNA repeats | r(CAG) RNA repeat, TO-PRO-1 dye displacement fluorescence | inhibition, % at 3 µM | 370,000 compounds, 1.3% hits;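 active = inhibition above the plate cutoff, the mean of all test compounds on that plate plus 3 SD, cut at about 35% in these data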;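 also: higher means more dye released from RNA so lower well fluorescence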
UHRF1 MBD2 ctr = human UHRF1 methylated DNA binding inhibitors; 370,000 compounds, 0.75% hits; UHRF1 binding to methylated oligo, TR-FRET; AID 687016; inhibition, % at 4.4 µM; Q96T88; in the data active = inhibition above about 21%;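 also: UHRF1 SRA domain binding a hemimethylated CpG hairpin DNA probe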
IN multimer act = HIV-1 integrase multimerization activation, counter-screen; activation, % at 7.7 µM; TR-FRET HIV-1 integrase multimerization, biochemical; shares compounds with LEDGF integ inh; AID 1053131; 2,000 compounds, 17% hits; in the data active = activation above about 8.9%
TR-FRET interf = counter-screen for LEDGF/p75 integration inhibitors: TR-FRET optical interference. 2,000 tested, under 10 active. TR-FRET optical interference counterscreen, HIV-1 IN multimerization. shares compounds with LEDGF integ inh. inhibition, % at 7.7 µM. AID 1053135;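 active = inhibition above the mean over all tested compounds plus 3 SD, which no compound reached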
LEDGF integ conf = confirmation of HIV-1 LEDGF/p75-dependent integration inhibitors; TR-FRET LEDGF/p75-dependent HIV-1 integration, biochemical; AID 1053136; shares compounds with LEDGF integ inh; 2,000 compounds, 36% hits; inhibition, % at 3.7 µM; in the data active = inhibition above about 14%
Hits are given with their value; n = inactive; x = not tested or not shown.

SMILES	CSN deneddyl inh	ATG4B inhibitor	MBD2 DNA inh	LEDGF integ inh	rCAG RNA binder	UHRF1 MBD2 ctr	IN multimer act	TR-FRET interf	LEDGF integ conf
COc1ccc(-c2csc3nc(C(C)(C)C)oc(=O)c23)cc1OC	n	n	n	16	n	n	n	n	n
CCCCc1cc(=O)oc2c(C)c(OCC(=O)N3CCCC3)ccc12	n	n	n	n	n	n	x	x	x
COc1ccc(-n2c(Cn3c(=O)sc4ccccc43)nnc2SCC(=O)N2CCCC2)cc1	n	n	n	31.9	n	n	n	n	n
O=C(NN1C(=O)/C(=C/c2cccs2)SC1=S)c1ccncc1	n	n	n	n	n	n	x	x	x
CCCCn1c(NC(=O)C2CCCCC2)nc2ccccc21	n	n	n	27.7	n	n	n	n	16.8
CC(=O)Oc1ccc(/C=C2/C(=O)N(c3ccccc3)N=C2C)cc1	n	n	24	51	n	n	n	n	n
CCOC(=O)CCCCC(=O)c1[nH]c(=O)[nH]c1CSc1nnc2c3ccccc3n(C(C)C)c2n1	n	n	n	27.6	n	n	n	n	n
COc1ccc(/C=C2/C(=O)N(c3ccccc3)N=C2C)cc1OC	n	n	n	27	n	n	n	n	n
Nc1cc(=O)[nH]c(SCC(=O)Nc2cccc([N+](=O)[O-])c2)n1	n	n	n	56.4	n	n	n	n	n
CC(=O)c1[nH]c(C)c(C(=O)N2CCCC(Nc3ccc(C(C)C)cc3)C2)c1C (stereo unspecified)	n	n	n	n	n	n	x	x	x
Cc1ccc(-c2nc(Nc3cccc(C)c3)sc2CC(=O)O)cc1	n	n	n	n	n	n	x	x	x
Cc1nc2ccccc2n2c(O)c(CC(=O)O)cc12	n	n	n	22.7	n	n	n	n	16.5
COc1ccccc1N(CC(=O)NC1CCCCC1C)S(=O)(=O)c1cccs1 (stereo unspecified)	n	n	n	33.5	n	n	n	n	n
N#Cc1nc(-c2cccc(Cl)c2)oc1N1CCC(C(N)=O)CC1	n	n	n	26.5	n	n	n	n	n
O=C(NNc1nccc(C(F)(F)F)n1)Nc1cccc(Cl)c1	n	n	x	x	x	x	x	x	x
CC(=O)c1cc(-c2ccc3c(c2)OCO3)c(=O)n2c1CCC2	x	x	n	n	n	n	x	x	x
CC1(C)C=Cc2c(c3c(c4c(=O)c(-c5ccc(O)cc5)coc24)OC(C)(C)CC3)O1	n	n	n	n	n	n	x	x	x
COC(=O)C1C(O)=C(C=Nc2ccc(N)cc2)C(=O)CC1(C)C (stereo unspecified)	n	n	n	40.1	n	n	n	n	n
O=C(NCCCc1ccccc1)O[C@@H]1CC[C@@]23CCCN2C(=O)CCC[C@H]3C1	x	x	n	n	x	n	x	x	x
O=c1c2ccc(F)cc2nc2sc(Nc3ccc4c(c3)CCC4)nn12	x	x	n	n	x	n	x	x	x
Cc1cccc(NC(=O)C2CCCN(c3nnc(-n4cccc4)s3)C2)c1C (stereo unspecified)	x	x	n	n	n	n	x	x	x
COCCCNC(=O)c1ccc2c(c1)NC(=O)C(C)(C)O2	x	x	n	n	n	n	x	x	x
O=C1N(Cc2ccccc2)c2ccccc2C12CCCc1sc(CCc3ccccc3)nc12 (stereo unspecified)	x	x	n	n	n	n	x	x	x
CCCCn1c(NC(=O)c2ccccc2)nc2ccccc21	n	n	n	26.4	n	n	n	n	24.9
CC(C)c1cccc(-c2csc(C(C)(O)c3ccccc3)n2)c1 (stereo unspecified)	n	x	n	16.2	n	n	n	n	n
SMILES	CSN deneddyl inh	ATG4B inhibitor	MBD2 DNA inh	LEDGF integ inh	rCAG RNA binder	UHRF1 MBD2 ctr	IN multimer act	TR-FRET interf	LEDGF integ conf
CCCNC(=O)C1(C)CCN(CCC(=O)c2ccc(Br)cc2)C1 (stereo unspecified)	n	x	n	63	n	n	n	n	n
CC[C@@H]1/C(=C/c2ccccc2)N2C(=O)C[C@@H](c3ccccc3)N=C2N1Cc1ccc(OC)cc1OC	x	x	n	n	x	n	x	x	x
Cc1ccccc1OCCCN1CCOCC1	n	n	n	29	n	n	n	n	n
Cc1[nH]c(=O)[nH]c(=O)c1S(=O)(=O)Nc1ccc(S(N)(=O)=O)cc1	n	n	n	n	n	n	x	x	x
COc1cc(C=Nn2c(-c3n[nH]c4c3CCC4)n[nH]c2=S)ccc1OCc1ccccc1	x	x	n	n	n	n	x	x	x
COC(=O)[C@H](C(C)C)N1Cc2nnn(Cc3ccccc3)c2-c2cc(F)ccc2S1(=O)=O	x	x	n	n	n	n	x	x	x
O=C(O)c1cc(-c2ccco2)[nH]n1	n	n	n	14.5	n	n	n	n	n
CCCCC[C@@H](C)N1C[C@H](COCc2ccccc2)Oc2cc(N3CC[C@H](N(C)C)C3)ccc2S1(=O)=O	n	x	n	16	n	n	n	n	n
Cc1ccc2nc3c(cc(S(=O)(=O)c4ccccc4)c(=N)n3Cc3ccco3)c(=O)n2c1	n	n	n	18.4	n	n	n	n	n
Cc1nnc(NC(=O)CCC2CCCCC2)s1	n	x	n	n	n	n	x	x	x
COc1ccc2[nH]cc(C(C)c3ccccc3O)c2c1 (stereo unspecified)	x	x	n	n	n	n	x	x	x
O=c1cc(C(F)(F)F)nc(-n2[nH]c3c(c2=O)CCCC3)[nH]1	n	n	n	16.7	n	n	n	n	n
C=CCn1c(SCc2cc(=O)n3ccsc3n2)nnc1C1CCCCC1	n	n	n	14.8	n	n	n	n	n
COc1cccc(NC(=O)c2cc(OC)c(OC)c(OC)c2Br)c1	n	n	n	14.0	n	n	n	n	n
Cc1ccc(/C=C2/CNC/C(=C/c3ccc(C)cc3)C2=O)cc1	n	n	n	91.7	n	n	n	n	n
CC(=O)Nc1ccc(/C=N\NC(=O)c2cccc(S(=O)(=O)N(C)C)c2)cc1	x	x	n	n	n	n	x	x	x
Cc1cccc[n+]1CCCCCCCCCC[n+]1ccccc1C	n	n	n	21.3	n	n	n	n	n
CCSc1nc2c(c(=O)[nH]1)C(c1cccnc1)C(C(=O)OC)=C(C)N2 (stereo unspecified)	n	n	n	n	n	n	x	x	x
CC1(C(=O)NS(=O)(=O)c2ccc(F)cc2F)CCN1C(=O)Cc1ccccc1Cl (stereo unspecified)	n	x	n	n	n	n	x	x	x
CN(C(=O)COC(=O)c1cccc(S(=O)(=O)N2CCCCCC2)c1)c1ccccc1	n	x	n	n	n	n	x	x	x
COc1cc(N)c2ncccc2c1OC	n	n	n	27.4	n	n	n	n	n
